Key:
Tyrosinase = molecular target: T1, Tyrosinase (Agaricus bisporus, UniProt O42713); assay: Inhibition of mushroom tyrosinase
T1 sequence (O42713 whole entry): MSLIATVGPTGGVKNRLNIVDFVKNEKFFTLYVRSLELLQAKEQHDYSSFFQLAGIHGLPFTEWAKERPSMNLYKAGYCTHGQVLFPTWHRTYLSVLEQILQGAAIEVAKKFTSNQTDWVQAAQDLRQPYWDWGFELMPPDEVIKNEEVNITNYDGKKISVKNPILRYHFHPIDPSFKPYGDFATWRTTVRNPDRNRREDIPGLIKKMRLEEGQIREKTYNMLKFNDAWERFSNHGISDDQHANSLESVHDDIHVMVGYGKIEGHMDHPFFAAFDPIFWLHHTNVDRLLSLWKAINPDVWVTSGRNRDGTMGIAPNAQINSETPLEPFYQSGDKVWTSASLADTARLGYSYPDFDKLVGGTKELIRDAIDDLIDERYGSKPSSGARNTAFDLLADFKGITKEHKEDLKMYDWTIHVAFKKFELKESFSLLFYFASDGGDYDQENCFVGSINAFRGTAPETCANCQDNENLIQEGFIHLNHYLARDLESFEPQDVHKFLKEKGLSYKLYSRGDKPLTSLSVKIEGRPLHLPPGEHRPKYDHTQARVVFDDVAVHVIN
Summary of the method: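 Wells held 50 mM potassium phosphate pH 6.5, tyrosinase at 50 units/mL final and inhibitor in absolute ethanol (5-100 µM final). After 10 min at 25 °C, L-tyrosine was added to 1 mM. Absorbance at 450 nm was read every 5 min against an ethanol-only control. IC50 was taken from the linear zone at 20 min.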

[1] = molecular target: T2, Tyrosinase (Agaricus bisporus) (UniProt O42713); assay: Inhibition of mushroom tyrosinase at 10 uM for 10 min pre-incubated before addition of tyrosine
T2 sequence (whole entry): T1 sequence (O42713 whole entry)

[2] = molecular target: T2, Tyrosinase (Agaricus bisporus); assay: Inhibition of mushroom tyrosinase at 0.3 uM for 10 min pre-incubated before addition of tyrosine
[3] = molecular target: T2, Tyrosinase (Agaricus bisporus); assay: Inhibition of mushroom tyrosinase at 0.3 uM for 10 min preincubated before addition of 1 mM tyrosine
[4] = molecular target: T2, Tyrosinase (Agaricus bisporus); assay: Inhibition of mushroom tyrosinase at 0.3 uM for 10 min pre-incubated before addition of 3.75 mM tyrosine

| Compound | IC50 (Tyrosinase) [µM] | further results |
| --- | --- | --- |
| O=C(O)CCc1ccc(O)cc1O | 1.85 | inhibition [1]: 80% |
| CC(C)OC(=O)CCc1ccc(O)cc1O | 0.07 | – |
| CCC(C)(C)C(OC(=O)CCc1ccc(O)cc1O)C(C)(C)CC | 0.15 | inhibition [2]: 80%; inhibition [3]: 97%; inhibition [4]: 86% |
| CCCCCCCCOC(=O)CCc1ccc(O)cc1O | 0.7 | – |

Now from value to compound, other results behind:

| IC50 (Tyrosinase) [µM] | Compound | further results |
| --- | --- | --- |
| 14.9 | CC(C)(C)OC(=O)CCc1ccc(O)cc1O | – |
| 0.18 | CC(C)(C)COC(=O)CCc1ccc(O)cc1O | – |
| 0.22 | CCOC(=O)CCc1ccc(O)cc1O | – |
